Data reported in ChEMBL document CHEMBL4811241, “Revisiting Pyrazolo[3,4-d]pyrimidine Nucleosides as Anti-Trypanosoma cruzi and Antileishmanial Agents” (J Med Chem, 2021).
Activity calls are given as the source filed them. No cut-off for these calls is given here.

Legend:
Trypanosoma cruzi [1] = assay: Antitrypanosomal activity against Trypanosoma cruzi strain Y bloodstream trypomastigotes infected in Swiss Webster mouse assessed as reduction in parasitemia at 100 mg/kg, po qd for 5 days treatment started at 6 days post-infection and measured at 8 days post-infection by light microscopic analysis; format: functional, organism-based; settings: time 2.0 day
Method in brief: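 Male Swiss Webster mice, 18–20 g, six per group; only mice with detectable parasitemia treated. Oral gavage for 5 consecutive days (6–10 dpi); test compound given b.i.d. in 10% Tween 80, benznidazole once daily, formulations freshly prepared. Parasitemia counted by light microscopy in 5 μL blood; mortality checked daily to 34 dpi.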

[2] = Toxicity in Swiss webster mouse infected with Trypanosoma cruzi Y trypomastigotes assessed as animal survival at 10 mg/kg, po qd for 5 days treatment started at 6 days post-infection and measured at 34 days post-infection; format: organism-based; settings: in vivo, 696 h, time 29 day
Method in brief: (§1)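 Male Swiss Webster mice (18−20 g, 4−5 weeks) were infected i.p. with 10⁴ Y-strain bloodstream trypomastigotes from a donor mouse. Only mice with detectable parasitemia were treated, in groups of six. Oral gavage was given on days 6–10 post-infection, b.i.d. or q.d. as listed, in 10% Tween 80 vehicle, freshly prepared. Infected vehicle controls were included. Mortality was checked daily to 34 dpi as cumulative percentage.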

[3] = Toxicity in Swiss webster mouse infected with Trypanosoma cruzi Y trypomastigotes assessed as animal survival at 100 mg/kg, po qd for 5 days treatment started at 6 days post-infection and measured at 34 days post-infection; format: organism-based; settings: in vivo, time 29 day; method in brief: as §1
Trypanosoma cruzi [4] = assay: Antitrypanosomal activity against nifurtimox-sensitive Trypanosoma cruzi Tulahuen CL2 infected in Swiss mouse peritoneal macrophages assessed as inhibition of parasite growth measured after 7 days by spectrophotometric analysis; format: functional, organism-based; settings: Tulahuen CL2, Peritoneal macrophage, 168 h

Compound: O=C(Cn1ccnc1[N+](=O)[O-])NCc1ccccc1 [BENZNIDAZOLE]
- Activity (Trypanosoma cruzi [1]): Active
- Activity [2]: Non-Toxic
- survival at 696 h [3]: 100%
- IC50 (Trypanosoma cruzi [4]): 1960 nM
